≈ marks a conversion by molar mass, not a printed value. Calls of active or inactive are those of the source. No cut-off for these calls is given here.
Columns and labels:
PC-3 = assay: Cytotoxicity against human PC3 assessed as reduction in cell viability incubated for 6 days by CCK-8 assay; format: cell-based; conditions: PC-3, 144 h
Procedure, shortened: (§1)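 Cell proliferation assay run on LNCaP/AR, VCaP, 22Rv1, PC-3 and L-02 cells, with PC-3 and L-02 serving as AR-independent toxicity controls. IC50 fitted in GraphPad Prism 5 as the mean of at least two experiments, each in duplicate. Deviations under 35%.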

LNCaP [1] = assay: Inhibition of AR protein expression in human LNCAP cells at 20 uM incubated for 24 hrs by Western blot analysis; format: functional, cell-based
Procedure, shortened: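 LNCaP cells treated with 20 µM compound or DMSO for 24 h. AR-full protein detected by western blot with tubulin as loading control, then quantified by ImageJ grayscale analysis.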

[2] = target: T1, Androgen receptor (Homo sapiens) (UniProt P10275); assay: Inhibition of AR in human HEK293 cells assessed as decrease in receptor transactivation at 10 uM incubated for 24 hrs by dual luciferase reporter gene assay; format: cell-based
T1 sequence (whole entry): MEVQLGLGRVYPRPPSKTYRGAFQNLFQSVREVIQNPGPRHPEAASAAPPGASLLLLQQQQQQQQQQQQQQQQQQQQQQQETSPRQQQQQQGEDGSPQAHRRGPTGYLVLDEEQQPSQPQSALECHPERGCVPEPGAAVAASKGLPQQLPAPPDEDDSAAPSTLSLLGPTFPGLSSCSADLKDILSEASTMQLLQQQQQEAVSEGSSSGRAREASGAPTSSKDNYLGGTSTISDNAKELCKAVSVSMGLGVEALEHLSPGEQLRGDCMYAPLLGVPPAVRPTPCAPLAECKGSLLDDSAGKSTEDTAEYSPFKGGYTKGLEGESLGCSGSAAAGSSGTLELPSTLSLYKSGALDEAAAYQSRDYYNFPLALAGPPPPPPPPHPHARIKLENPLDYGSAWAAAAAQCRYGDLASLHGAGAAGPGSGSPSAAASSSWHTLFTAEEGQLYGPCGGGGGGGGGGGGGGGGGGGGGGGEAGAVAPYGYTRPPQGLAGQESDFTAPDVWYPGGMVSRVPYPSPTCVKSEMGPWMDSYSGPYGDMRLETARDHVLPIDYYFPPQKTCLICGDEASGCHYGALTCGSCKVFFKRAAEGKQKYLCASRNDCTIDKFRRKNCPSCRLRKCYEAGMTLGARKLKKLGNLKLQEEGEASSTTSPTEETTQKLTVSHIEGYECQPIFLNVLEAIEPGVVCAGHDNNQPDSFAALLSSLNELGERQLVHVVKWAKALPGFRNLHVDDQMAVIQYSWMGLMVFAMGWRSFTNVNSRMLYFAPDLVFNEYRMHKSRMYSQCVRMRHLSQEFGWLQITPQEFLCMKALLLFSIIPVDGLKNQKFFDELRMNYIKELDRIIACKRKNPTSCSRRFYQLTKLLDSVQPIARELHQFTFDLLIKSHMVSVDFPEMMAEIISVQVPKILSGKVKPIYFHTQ
Procedure, shortened: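 HEK 293 cells transiently co-transfected with wt-AR expression vector and an androgen-responsive luciferase reporter construct. Cells given 2 nM testosterone plus 10 µM test compound (final concentrations). Read-out by luciferase, mean ± SD, n = 3.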

LNCaP [3] = assay: Antiproliferative activity against human LNCAP expressing AR assessed as reduction in cell viability incubated for 6 days by CCK-8 assay; format: functional, cell-based; conditions: 144 h; procedure, shortened: as §1
L02 = assay: Cytotoxicity against human L02 assessed as reduction in cell viability incubated for 6 days by CCK-8 assay; format: cell-based; conditions: L02, 144 h; procedure, shortened: as §1
VCaP [4] = assay: Antiproliferative activity against human VCaP expressing AR assessed as reduction in cell viability incubated for 6 days by CCK-8 assay; format: functional, cell-based; conditions: 144 h; procedure, shortened: as §1
CWR22R = assay: Antiproliferative activity against human 22Rv1 expressing AR assessed as reduction in cell viability incubated for 6 days by CCK-8 assay; format: functional, cell-based; conditions: 22Rv1, 144 h; procedure, shortened: as §1
VCaP [5] = assay: Antitumor activity against castration-resistant human VCaP cells xenografted in BALB/c mouse assessed as tumor growth inhibition at 30 mg/kg, po administered for 40 days; format: functional; conditions: 960 h, read-out: TGI
Procedure, shortened: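 Castration-resistant VCaP xenografts grown in male BALB/c nude mice. Animals dosed once daily for 40 days alongside a vehicle group. Tumor volume tracked over time, with tumor weights taken at end. Reported as tumor growth inhibition, mean ± SEM, N = 8-9 per group.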

[6] = target: Bromodomain-containing protein 4 (Homo sapiens) (UniProt O60885); assay: Inhibition of BRD4 (unknown origin) by alpha-screen assay
VCaP [7] = assay: Antiproliferative activity against human VCaP expressing AR assessed as reduction in cell viability at 30 uM incubated for 6 days by CCK-8 assay relative to control; conditions: 144 h, read-out: INH
[8] = Solubility of compound in PBS incubated for 24 hrs by HPLC analysis; format: physicochemical
Procedure, shortened: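 Solubility determined in PBS at 25 ℃ by the saturation shake-flask method. Quantified against calibration curves.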

[9] = Stability of compound in nutrient medium with fetal bovine serum and antibiotic incubated for 6 days by HPLC analysis; conditions: 144 h

## C[C@@H](Cn1ccc(-c2ccc(C#N)c(Cl)c2)n1)Nc1ncnc2ccccc12
PC-3
  IC50: > 30 µM
LNCaP [1]
  inhibition: Active
[2]
  inhibition: Active
LNCaP [3]
  IC50: 0.51 µM
L02
  IC50: 13 µM
VCaP [4]
  IC50: 1.31 µM
CWR22R
  IC50: 4.36 µM

## CNC(=O)c1ccc(N2C(=S)N(c3ccc(C#N)c(C(F)(F)F)c3)C(=O)C2(C)C)cc1F [ENZALUTAMIDE]
VCaP [5]
  inhibition in vivo at 30 mg/kg: 43%
PC-3
  IC50: > 30 µM
[6]
  inhibition: inactive
VCaP [7]
  inhibition at 30 µM: 50%
LNCaP [3]
  IC50: 0.19 µM
CWR22R
  IC50: > 30 µM

## CC(O)c1cc(C(=O)N[C@@H](C)Cn2ccc(-c3ccc(C#N)c(Cl)c3)n2)n[nH]1 (stereo not given in full) [DAROLUTAMIDE]
PC-3
  IC50: > 30 µM
[6]
  inhibition: inactive
LNCaP [3]
  IC50: 1.65 µM
L02
  IC50: > 30 µM
CWR22R
  IC50: > 30 µM

## CC(O)c1cc(C(=O)N[C@@H](C)Cn2ccc(-c3ccc(C#N)c(Cl)c3)n2)[nH]n1 (stereo not given in full) [DAROLUTAMIDE]
[8]
  solubility at 24 h: 223 µM (≈ 89 µg/mL)
[9]
  Stability: Stable
